KCNQ1 block: inhibitors of human KCNQ1 channel, primary screen, cell-based, thallium flux, high-throughput. CHO-K1 KCNQ1, FluxOR thallium flux fluorescence; stronger effect = higher value. 310,000 compounds, 1.3% hits. B-score at 10 µM. Potassium voltage-gated channel subfamily KQT member 1 (Homo sapiens), P51787;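 active means compounds whose thallium flux B-score, printed positive for inhibition, exceeds three library SD while starting fluorescence stays within three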;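 further: channel opened by potassium depolarization with thallium stimulus after 20 min compound exposure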
KCNQ1 pot: potentiators or activators of KCNQ1 channel, primary screen, cell-based, thallium flux, high-throughput | Potassium voltage-gated channel subfamily KQT member 1 (Homo sapiens), P51787 | B-score at 10 µM | AID 2648, 2010 | 310,000 compounds, 0.35% hits | CHO-K1 KCNQ1, thallium flux FluxOR fluorescence; stronger effect = higher value;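 active means fluorescence ratio B-score, a plate-corrected score, at least three library SD, with initial intensity B-score within 5 SD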
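Assay system: CHO-K1 cells stably expressing KCNQ1; Medium: assay buffer with matched DMSO; Also added: K+/Tl+ depolarizing stimulus; Dosing: single dose; Timing: dye 90 min, compound 20 min, room temperature; Measured by: kinetic FluxOR thallium fluorescence, 10-s 1-Hz baseline, 110-s post-stimulus read; Read-out: peak-minus-minimum fluorescence over initial fluorescence, negative-control normalized, B-scored.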
Kir21 block: inhibitors of mouse Kir2.1 inward-rectifier potassium channel. Inward rectifier potassium channel 2 (Mus musculus), P35561. HEK293-Kir2.1, FluxOR thallium flux fluorescence; stronger effect = lower value. B-score at 10 µM. 310,000 compounds, 0.85% hits;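 active means fluorescence ratio B-score at or below minus 3 SD of library scores, with starting-brightness B-score within 2 SD, cut at about -4.2 in these data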;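 further: channel flux triggered by added potassium and thallium sulfate stimulus; B-score of peak minus minimum fluorescence over baseline after thallium stimulus; more negative B-score means stronger Kir2.1 block with less thallium influx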
KCNK3 inh: human KCNK3 channel inhibitors, primary screen, CHO cells, FluxOR thallium flux, B-score | Potassium channel subfamily K member 3 (Homo sapiens), O14649 | FluxOR fluorescence; stronger effect = lower value | B-score at 10 µM | 340,000 compounds, 0.84% hits | AID 602410, 2012;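 active means B-score under library mean minus 4 SD, starting fluorescence ratio at most library mean plus 5 SD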;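 further: more negative B-score means stronger inhibition of thallium flux through KCNK3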
KCNK9 inh: KCNK9 potassium channel inhibitors, primary screen, HEK293 cells, thallium flux; Potassium channel subfamily K member 9 (Homo sapiens), Q9NPC2; FluxOR thallium flux fluorescence; stronger effect = lower value; B-score at 10 µM; 310,000 compounds, 1.2% hits; AID 488922, 2010;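 active means ratio B-score over 3 SD below the library mean, with starting fluorescence within 5 SD of its mean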;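 further: negative B-score means less thallium flux so channel inhibition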
hERG rescue: hERG rescue from dofetilide block, primary screen, cell-based, CHO-hERG, FluxOR thallium flux, dofetilide IC70. dofetilide IC70 present. AID 1511, 2009. 310,000 compounds, 0.51% hits. activation (rescue from dofetilide block), less the hit threshold, % at 10 µM. Voltage-gated inwardly rectifying potassium channel KCNH2 (Homo sapiens), Q12809;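 active means activation above the mean of controls blocked by dofetilide plus 5 SD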;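 further: thallium influx through hERG after potassium depolarization seen as dye fluorescence rise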
KCNK9 inh conf: KCNK9 potassium channel inhibitors, confirmation, HEK293 cells, thallium flux, duplicate; FluxOR thallium flux fluorescence; AID 492992, 2010; 4,900 compounds, 43% hits; inhibition, % at 10 µM; shares compounds with KCNK9 inh;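 active means thallium signal inhibited by more than 5 SD of the compound-free buffer control wells, on both duplicate plates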
Kir2-1 spec: mouse Kir2.1 channel inhibition, confirmation, selectivity assay for KCNK9 modulator project, cell-based, HEK293, thallium flux; 4,900 compounds, 4% hits; inhibition, % at 10 µM; Kir2.1 cells, FluxOR thallium flux fluorescence; AID 492993, 2010; shares compounds with KCNK9 inh;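 active means thallium signal drop more than 5 SD beyond the mean of the no-compound control wells, seen in both duplicate plates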;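 further: signal is fluorescence rise after thallium addition divided by baseline fluorescence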
HEK293 Tl ctr: thallium flux in non-induced HEK293 cells, confirmation, counter-screen for KCNK9 inhibitor project, cell-based, second counter screen, non-induced KCNK9-HEK293. inhibition, % at 10 µM. FluxOR thallium flux. AID 492997, 2010. 4,900 compounds, 40% hits. shares compounds with KCNK9 inh;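 active means thallium signal drop beyond 5 SD of the untreated control mean, on both duplicate plates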
Of the large screens only hits and unclear results are named; the others gave an inactive call (follow-up assays come after a bar, where shown). Only some compounds are listed: those with a hit (about 3.7% of all), similar ones and a draw of the others.

Cc1cc(Cl)ccc1C(=O)C1CCCN(C(=O)c2cnsn2)C1 (stereo not drawn)	none | KCNK9 inh conf inactive | Kir2-1 spec inactive | HEK293 Tl ctr inactive
COc1ccc(C(=O)NCc2nnc(SCC(=O)Nc3ccccc3OC)n2C)cc1	none | KCNK9 inh conf inactive | Kir2-1 spec inactive | HEK293 Tl ctr inactive
CC1CCCC(C)N1C(=O)COC(=O)c1cc(=O)[nH]c2ccccc12 (stereo not drawn)	none (no result: KCNQ1 block, KCNQ1 pot, Kir21 block, KCNK9 inh, hERG rescue)
N#C/C(=C/c1ccc(N2CCCCCC2)o1)c1ccc(F)cc1	KCNK3 inh -11, KCNK9 inh -9.3 | KCNK9 inh conf 58% | Kir2-1 spec inactive | HEK293 Tl ctr 70%
COc1ccc(C(=O)CSc2nc(C(C)(C)C)nc3ccccc23)cc1	KCNK9 inh -10 | KCNK9 inh conf 46% | Kir2-1 spec 35% | HEK293 Tl ctr 30%
CCCC1NC(=S)N(C2CCCCC2)C1=O (stereo not drawn)	none
CCOc1ccccc1CNC(=O)c1cc2oc3ccccc3c2n1CC	KCNK9 inh -9.1 | KCNK9 inh conf 50% | Kir2-1 spec inactive | HEK293 Tl ctr 30%
CN(C)S(=O)(=O)c1ccc(N2CCCC2)c(C(=O)Nc2ccccc2Br)c1	none | KCNK9 inh conf inactive | Kir2-1 spec inactive | HEK293 Tl ctr inactive
Cc1ccc(C)n1N1C(=O)/C(=C\c2ccc(Cl)cc2)SC1=S	none | KCNK9 inh conf inactive | Kir2-1 spec inactive | HEK293 Tl ctr inactive
Cc1nn(CC(=O)N(C)C2CCS(=O)(=O)C2)c(C)c1S(=O)(=O)N(C)C (stereo not drawn)	none (no result: KCNQ1 block, KCNQ1 pot, Kir21 block, KCNK9 inh, hERG rescue)
Cc1ccc(Cn2c(SCC(=O)N3CC(=O)Nc4ccccc43)nc3ccccc3c2=O)cc1	none | KCNK9 inh conf inactive | Kir2-1 spec inactive | HEK293 Tl ctr inactive
CC(=O)Nc1ccc2ccccc2c1[N+](=O)[O-]	none (no result: KCNQ1 block, KCNQ1 pot, Kir21 block, KCNK9 inh, hERG rescue)
O=C(NCC(=O)c1ccccc1)OCc1ccc([N+](=O)[O-])cc1	none
COC(=O)C1=C(Nc2ccccc2NC(=O)c2ccccc2C(=O)O)CSC1	none
CCCCn1c(N)c(N(CC(C)C)C(=O)c2ccc(-c3ccc(C(C)=O)cc3)o2)c(=O)[nH]c1=O	none
Cc1cccc(N=Nc2c(C)nn(-c3ccccc3)c2N)c1C	KCNK9 inh -9.3 | KCNK9 inh conf 34% | Kir2-1 spec inactive | HEK293 Tl ctr inactive
CCOc1ccc2cc(/C=C/C(=O)c3ccco3)c(Cl)nc2c1	KCNK3 inh -9.6, KCNK9 inh -12 | KCNK9 inh conf inactive | Kir2-1 spec inactive | HEK293 Tl ctr 33%
CC1Cc2ccccc2N1C(=O)CO/N=C/c1ccccc1OC(F)F (stereo not drawn)	none | KCNK9 inh conf inactive | Kir2-1 spec inactive | HEK293 Tl ctr inactive
CCOC(=O)C1=C(CSc2nc(-c3ccccc3)ccc2C#N)OC(N)=C(C#N)C1c1cccnc1 (stereo not drawn)	KCNK3 inh -16.6, KCNK9 inh -18.5 | KCNK9 inh conf 68.5% | Kir2-1 spec inactive | HEK293 Tl ctr 40.5%
COc1cc(SC#N)ccc1N=Cc1c(C)[nH]n(-c2ccc(C)c(C)c2)c1=O	none | KCNK9 inh conf inactive | Kir2-1 spec inactive | HEK293 Tl ctr inactive
FC(F)(F)c1nnc(-c2ccccc2)nc1Oc1ccc(Cl)cc1Cl	KCNQ1 block 11 | KCNK9 inh conf inactive | Kir2-1 spec inactive | HEK293 Tl ctr inactive
O=C(Nc1ccc(N2CCN(C(=O)c3ccc(Cl)cc3)CC2)cc1)c1cc2ccccc2o1	none
